The text below walks through data of the RNAGym collection of RNA variant scans (doi:10.1126/science.aae0568).

The chains are these.
B1: tRNA (parent)
chain: GUUCCGUUGGCGUAAUGGUAACGCGUCUCCCUCCUAAGGAGAAGACUGCGGGUUCGAGUCCCGUACGGAACG

This sample holds only a part of the variants without activity. Where only a bound is given, the exact number is not on record here.

The data set covers variants of B1. The data set is described as follows: yeast fitness relative to wild type (ratio to wild type); higher = fitter; tRNA-Arg(CCU), competitive growth, 37 C, YPD. The procedure, abridged:
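Amplicons of the tRNA-Arg(CCU) gene were sequenced, 100-nucleotide paired-end, from the start population and from each end population of a pooled yeast competition. The competition, in six parallel replicates, lasted 24 hours in YPD at 37°C. Fitness relative to wild type was calculated from changes in genotype frequencies. Genotypes had to have ≥ 100 starting reads, and estimates < 0.5 were set to 0.5.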
Turning to GUUCCGUUGGUGUAAUGGUAACGCGCCUCCCUCCUAAGGAGAAGACAGCGGGUUCGAGUCCCGAACGGAACG, the yeast fitness is no more than 0.5.
For GUUCCGUUGGCGUAAUGUUAACGCGUCUCCCUCCUAAGGAGAAGGCUGCGGGUUCGAGUCCCGUACGGAACG, the yeast fitness came to 0.758.
The result for GUUCCGUUGGCGUAAUGGUAACGCGUCUCGCUCCUGAGGAGAAGACUGCGGGAUCGAGUCCCGUACGAAACG reads no more than 0.5.
For the variant GUUCCGUUGGCGCAAUGGUAACGCAUCUCCCUCCUAAGGAGAAGACUGCGGGUUCGAGUCCCGUACGGUACG, the yeast fitness amounted to 0.767.
On to GUUCCGUUGGCGUAAUGGUAACGCGUCUUCCUCCUAAGGAGAAGACUACGGGUUCCAGUCCCGUACGGAACG, for which the yeast fitness turned out to be 0.536.
For GUUCCGAUGGCGUAAUGGUAACGCGUCUCCCUCCUACGGAGACGACUGCGGGUUCGAGUCCCGUACGGAACG, the yeast fitness was 0.583.
The result for GUUCUGUUGGCGUAUUGGUAGCGCGUCUCCCUCCUAAGGAGAAGACUGUGGGUUCGAGUCCCGUACGGAACG reads no more than 0.5; that for GUACCGUUGGCGUAAUGGUACCGCGUCUCCCUCCUUAGGAGAAGACUGCGGGUUCGAGUCCCGUACGGAACG, no more than 0.5.
For the variant GUUCAGUUGGCGUAAUGGUAACCCGUCUCCCUCCUAAGGAGAAGACUCCGGGUUCGAGUCACGUACGGAACG, the yeast fitness was no more than 0.5.
For the variant GUUCCGUUGGCGUAAUGGUAACGCGUCUCCCUCCUAAGGAGAAGACUGCGGGUUCGAGUCCCGUUCGGACCG, the yeast fitness came to 0.823.
In the case of GUUCGGUUGGCAUAAUGGUAACGCGUCUCCCUCCUAAGGAGAAGAUUGCGGGUUCGAGUCCCGUACGGAACG, the yeast fitness amounted to 0.572.
The result for GUUCCGUUGGCGUAAUGGUAACGCGUUUCCCUCCUUACGAGACGACUGCGGGUUCGAGUCCCGUACGGAACG reads no more than 0.5.
GUACCGUUGGCGUAAUAGUAAUGCGUCUCCCUCCUAAGGAGAAGACUGCGGGUUCGAGUCCCGUAUGGAACG: the yeast fitness amounted to 0.616.
Take GUUCCGUUGGCGUACUGGUAACGCGUCGCCCUCCUAAGGAGAAGGCUGCGCGUUCGAGUCCCGUACGGAACG: the yeast fitness amounted to 0.554.
Regarding GUUCCGUCAGCGUAAUGGUAACGCGUCUCCCUCCUAAGGCGAAGACUGCGGGUUCGAGUCCCGUACGGAACG, the yeast fitness was found to be 0.672.
Take GUUCCGUUGGCGUAAUGGUAACGCGUCUCCUUCCUAAGGAGAAGACUGCGGGUUCGAGUCCCGUACGUUACG: the yeast fitness came to 0.615.
GUUCCGUUGGCGUAAUGGUAACGCGUCUCCUUUCUAAGGAGCAGACUGUGGGUUCGAGUCCCGUACGGAACG: the yeast fitness was no more than 0.5.
The result for GUCCCGUUAGCGUAAUGGUAACGCGUCUCCCUCCUAAGGAGUAGACUGCGGGUUCGAGUCCCGUACGGAUCG reads no more than 0.5; that for GUUCCGUUGGCGUAAUGGUAAGGGGUCUUCCUUCUACGGAGAAGACUGCGGAUUCGAGUCUCGUACGGAACG, no more than 0.5.
Regarding GUUCCGUUGGCGUAAUGGUCACGAGUCUCCCUCCUAAGGAGAAGACUGCGGGUUCGAGUGCCGUACGGAACG, the yeast fitness is no more than 0.5.
Take GUUCCGUUGGCGUAAAGGUGACGCGUUUCCCUCCUAAGGACAAGACUGCGGGUUCGAGUCCCAUACGGAACG: the yeast fitness is no more than 0.5.
The result for GUUCCGUUGGCGUAAUGGUAACGCGUCUCCCUCCUAAGGAGAAGACGGCGGGUUCGAGUGCAGUGCGGAACG reads no more than 0.5; that for GUUCCGUUGGCGUAAUGGUAACGCCUCUUCCUUCUAAGGGGAAGACUGCGGAUUCGAGCCCCGUUCGGAACG, no more than 0.5; that for GUGCCGUUGGCGUAAUGGUAACGCGUCUCCCUCCUAAGGAGAAGACUGCGGGUUCGAGACCCGUACGGAACG, 0.793.
With GUUCCGUUGGCGUAAUGGUUACGCGUCUCCCUCCUAAGGAGGAGACUGCGGGUUCGAGUCCCGUACGGAACG, the yeast fitness was determined as 0.797.
As for GGUCCGUUGGCGUAAUGGUAACGCGUCUCCCUCCUAAGGAGAAGACUGCGGGUUCGAGUCCCGUACGGACCG, the yeast fitness came to 0.836.
GUUCCGUUGGCGUAAUGGUAACGCGUCUCCCUCCUAAGAAGAAGACUGCGGGUUCAAGUCCCGUACGGAACG: the yeast fitness came out at 0.914.
As to GUUCUGUUGGCGUAAUGGUUACGCGUCUCCCUCCUAAGGAGAAGACUGCGGGUUCGAGUCCCGUACAGAGCG, the yeast fitness was 0.933.
With GUUCCGUUGGCGUUAUGGUAACGCGUCUCCCUCCUUAGGAGAAGACUGCGGGUUCGAGUCCCAUACGGAACG, the yeast fitness is 0.533.
For GUUCCGUUGGCGUAAUGGUAACGCGUCUCCCUCCUAAGGAGAAGACUCCGGGUUCGAGUCCCGCACGGAACG, the yeast fitness worked out at 1.08.
On to GUUCCGUUGGCGUAAUAGUAACGCGUCUCCCUCCUAAGGAGAAGACUGCGGGUACCAGUCCCGUACGAAACG, for which the yeast fitness was no more than 0.5.
The result for GUUCCGUUGGCGUAUUGGUAACGCGUCUCUCUCCUAAGGGGAAGACUGCGGGUUUGAGUCCCGUACGGAACG reads 0.653.
The result for GUCCCGUUGGCGUAAUGGUAACGCGUCUCCCUCCUACGGAGAAGACUGCGGGUUCGAGUCCCGAACGGAACG reads 0.598; that for GUUCCGUUGGCGUAAUAGUGACGCGUCUCCCUCCUAAGGAGUAGACUGCGGGUUCGAGUCCCGUACGGAACG, 0.644; that for GUUCCGUUGGCGUAAUGGUAACGCGUCUCCGUUCUAAGGAGCAGACUGCGGGUUCGAGUCCCGUAGGGAACG, no more than 0.5.
As for GUUCCGUUGGCGUAACGGUAACGCGUCUUCCUCCUUAGGAGAAGACUGCGGGUUCGAGUCCCGUAUAGAACG, the yeast fitness is no more than 0.5.
As to GUUCCGUUGGCGUCAUGGUAACGCGUCUCCCUCCUAAGGAAAAGACUGCGGGUUCGAGUCCCGUACGGAACG, the yeast fitness was determined as 0.553.
For GUUCCGUUGGCAUAAUGGUAACGCGUCUCCCUCCUAAGGCGAAGACUGCGGGUUAGAGUCCCGUACGGAACG, the yeast fitness is no more than 0.5.
